In ChEMBL document CHEMBL1221348, “1,2,3-triazole analogs of combretastatin A-4 as potential microtubule-binding agents” (Bioorg Med Chem, 2010):

These compounds were tested on K562 (assay: Cytotoxicity against human K562 cells after 5 days by MTT assay). Conditions: K562, 120 h.
Assay type: functional, cell-based
Procedure, shortened: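 K562 human chronic myelogenous leukemia cells were grown in antibiotic-free RPMI with 10% v/v FCS and plated at 40,000 cells/mL. Drug was dissolved in DMSO and serially diluted in medium, with a drug-free control. Plates were incubated 5 days at 37 °C in 5% CO2. MTT was added for 3 h and the formazan dissolved in DMSO. OD was read at 540 and 690 nm to derive the growth-inhibitory dose.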

SMILES	IC50 [µM]
COc1ccc(-c2cn(Cc3cc(OC)c(OC)c(OC)c3)nn2)cc1	> 10
COc1ccc(Cn2cc(-c3cc(OC)c(OC)c(OC)c3)nn2)cc1Br	> 10
COc1ccc(-c2cnnn2Cc2cc(OC)c(OC)c(OC)c2)cc1N	0.38
COc1ccc(-c2cn(Cc3cc(OC)c(OC)c(OC)c3)nn2)cc1[N+](=O)[O-]	> 10
COc1ccc(Cn2nncc2-c2cc(OC)c(OC)c(OC)c2)cc1N	0.73
COc1ccc(-c2cnnn2Cc2cc(OC)c(OC)c(OC)c2)cc1Br	> 10
COc1ccc(Cn2cc(-c3cc(OC)c(OC)c(OC)c3)nn2)cc1N	> 10
COc1ccc(-c2cnnn2Cc2cc(OC)c(OC)c(OC)c2)cc1	5.56
COc1ccc(-n2cc(-c3cc(OC)c(OC)c(OC)c3)nn2)cc1Br	> 10
COc1ccc(-n2cc(-c3cc(OC)c(OC)c(OC)c3)nn2)cc1O	3.2
COc1ccc(-c2cn(-c3cc(OC)c(OC)c(OC)c3)nn2)cc1Br	> 10
COc1ccc(Cn2cc(-c3cc(OC)c(OC)c(OC)c3)nn2)cc1O	> 10
COc1ccc(-n2cc(-c3cc(OC)c(OC)c(OC)c3)nn2)cc1[N+](=O)[O-]	> 10
COc1ccc(-n2cc(-c3cc(OC)c(OC)c(OC)c3)nn2)cc1	> 10
COc1ccc(-c2cn(-c3cc(OC)c(OC)c(OC)c3)nn2)cc1[N+](=O)[O-]	> 10
COc1ccc(Cn2nncc2-c2cc(OC)c(OC)c(OC)c2)cc1[N+](=O)[O-]	> 10
COc1ccc(-c2cn(Cc3cc(OC)c(OC)c(OC)c3)nn2)cc1O	> 10
COc1ccc(-c2cn(Cc3cc(OC)c(OC)c(OC)c3)nn2)cc1N	> 10
COc1ccc(-c2cn(Cc3cc(OC)c(OC)c(OC)c3)nn2)cc1Br	> 10
COc1ccc(Cn2nncc2-c2cc(OC)c(OC)c(OC)c2)cc1O	1.83
COc1ccc(-n2cc(-c3cc(OC)c(OC)c(OC)c3)nn2)cc1N	> 10
COc1ccc(-c2cnnn2Cc2cc(OC)c(OC)c(OC)c2)cc1[N+](=O)[O-]	> 10
COc1ccc(-c2cn(-c3cc(OC)c(OC)c(OC)c3)nn2)cc1O	> 10
COc1ccc(Cn2nncc2-c2cc(OC)c(OC)c(OC)c2)cc1	8.66
COc1ccc(Cn2cc(-c3cc(OC)c(OC)c(OC)c3)nn2)cc1[N+](=O)[O-]	> 10
COc1ccc(Cn2nncc2-c2cc(OC)c(OC)c(OC)c2)cc1Br	> 10
COc1ccc(Cn2cc(-c3cc(OC)c(OC)c(OC)c3)nn2)cc1	> 10
COc1ccc(-c2cnnn2Cc2cc(OC)c(OC)c(OC)c2)cc1O	0.53
COc1ccc(-c2cn(-c3cc(OC)c(OC)c(OC)c3)nn2)cc1	> 10

What follows are compounds tested against Tubulin (Sus scrofa, UniProt P02554+P02550) (assay: Inhibition of pig tubulin polymerization). Conditions: not given.
Assay type: protein assay
Procedure, shortened: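 Porcine brain tubulin (11 mg/mL stock) was used in Mes buffer (0.1 M Mes, 1 mM EGTA, 0.5 mM MgCl2, pH 6.6) with GTP (5 mM stock) and drug in DMSO. The plate was prechilled 30 min at 4 °C. Absorbance at 350 nm was recorded at ambient temperature for 60 min against buffer+drug blanks. IC50 was taken graphically as percent of untreated control assembly.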

SMILES	IC50 [µM]
COc1ccc(-c2cnnn2Cc2cc(OC)c(OC)c(OC)c2)cc1N	> 20
COc1ccc(Cn2nncc2-c2cc(OC)c(OC)c(OC)c2)cc1N	> 20
COc1ccc(-n2cc(-c3cc(OC)c(OC)c(OC)c3)nn2)cc1O	> 20
COc1ccc(-c2cn(-c3cc(OC)c(OC)c(OC)c3)nn2)cc1N	> 20
